Activity calls are given as the source filed them. The calls are words filed in the database; no cut-off is given here.
Columns and labels:
[1] = Stability of the compound in PBS buffer at pH 7.4; format: physicochemical
[2] = Half life in human plasma by LC-MS/MS analysis; format: ADME, cell-free
[3] = molecular target: Rho-associated protein kinase 2 (Homo sapiens, UniProt O75116); test: Inhibition of ROCK2 (unknown origin) using long S6 kinase peptide as substrate by radiometric assay
[4] = Inhibition of ROCK in rat A7r5 cells assessed as inhibition of MLC phosphorylation by direct ELISA; format: cell-based
[5] = Drug degradation in human plasma after 60 mins by LC-MS/MS analysis; format: ADME, cell-free; conditions: read-out: Drug degradation
[6] = Apparent permeability of the compound at 10 uM after 5 hrs by PAMPA; format: ADME
[7] = Drug degradation in aqueous humor of New Zealand white rabbit assessed as specific hydrolytic activity at 20 uM after 4 hrs by LC-MS/MS analysis; format: ADME, tissue-based, Oryctolagus cuniculus, Aqueous humor of eyeball
Summary of the method: (§1)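 Test compound was incubated with ocular tissues from ocular normotensive New Zealand White rabbits, and its degradation rate was followed. Specific hydrolytic activity (pmol min-1 mg-1) was calculated by normalizing the degradation rate to tissue weight. Aqueous humor half-life refers to undiluted aqueous humor.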

[8] = Drug degradation in cornea of New Zealand white rabbit assessed as specific hydrolytic activity at 20 uM after 4 hrs by LC-MS/MS analysis; format: ADME, tissue-based, Oryctolagus cuniculus; summary of the method: as §1
Oryctolagus cuniculus [9] = species: Oryctolagus cuniculus; test: Toxicity in New Zealand white rabbit assessed as hyperemia; format: organism-based; conditions: in vivo
[10] = Drug degradation in vitreous humor of New Zealand white rabbit assessed as specific hydrolytic activity at 20 uM after 4 hrs by LC-MS/MS analysis; format: ADME, tissue-based, Oryctolagus cuniculus; summary of the method: as §1
Oryctolagus cuniculus [11] = test: Reduction of IOP in New Zealand white rabbit eye administered topically after 6 hrs relative to vehicle-treated control; format: functional
[12] = Drug degradation in sclera of New Zealand white rabbit assessed as specific hydrolytic activity at 20 uM after 4 hrs by LC-MS/MS analysis; format: ADME, tissue-based, Oryctolagus cuniculus; summary of the method: as §1
[13] = Half life in aqueous humor of New Zealand white rabbit assessed as specific hydrolytic activity at 20 uM by LC-MS/MS analysis; format: ADME, tissue-based, Oryctolagus cuniculus, Aqueous humor of eyeball; summary of the method: as §1
[14] = Drug degradation in conjunctiva of New Zealand white rabbit assessed as specific hydrolytic activity at 20 uM after 4 hrs by LC-MS/MS analysis; format: ADME, tissue-based, Oryctolagus cuniculus; summary of the method: as §1
Oryctolagus cuniculus [15] = test: Reduction of IOP in New Zealand white rabbit eye administered topically after 3 hrs relative to baseline; format: functional; design: scale not given: the % may be the effect or the level left

Rho-associated protein kinase 2, sequence (O75116 whole entry): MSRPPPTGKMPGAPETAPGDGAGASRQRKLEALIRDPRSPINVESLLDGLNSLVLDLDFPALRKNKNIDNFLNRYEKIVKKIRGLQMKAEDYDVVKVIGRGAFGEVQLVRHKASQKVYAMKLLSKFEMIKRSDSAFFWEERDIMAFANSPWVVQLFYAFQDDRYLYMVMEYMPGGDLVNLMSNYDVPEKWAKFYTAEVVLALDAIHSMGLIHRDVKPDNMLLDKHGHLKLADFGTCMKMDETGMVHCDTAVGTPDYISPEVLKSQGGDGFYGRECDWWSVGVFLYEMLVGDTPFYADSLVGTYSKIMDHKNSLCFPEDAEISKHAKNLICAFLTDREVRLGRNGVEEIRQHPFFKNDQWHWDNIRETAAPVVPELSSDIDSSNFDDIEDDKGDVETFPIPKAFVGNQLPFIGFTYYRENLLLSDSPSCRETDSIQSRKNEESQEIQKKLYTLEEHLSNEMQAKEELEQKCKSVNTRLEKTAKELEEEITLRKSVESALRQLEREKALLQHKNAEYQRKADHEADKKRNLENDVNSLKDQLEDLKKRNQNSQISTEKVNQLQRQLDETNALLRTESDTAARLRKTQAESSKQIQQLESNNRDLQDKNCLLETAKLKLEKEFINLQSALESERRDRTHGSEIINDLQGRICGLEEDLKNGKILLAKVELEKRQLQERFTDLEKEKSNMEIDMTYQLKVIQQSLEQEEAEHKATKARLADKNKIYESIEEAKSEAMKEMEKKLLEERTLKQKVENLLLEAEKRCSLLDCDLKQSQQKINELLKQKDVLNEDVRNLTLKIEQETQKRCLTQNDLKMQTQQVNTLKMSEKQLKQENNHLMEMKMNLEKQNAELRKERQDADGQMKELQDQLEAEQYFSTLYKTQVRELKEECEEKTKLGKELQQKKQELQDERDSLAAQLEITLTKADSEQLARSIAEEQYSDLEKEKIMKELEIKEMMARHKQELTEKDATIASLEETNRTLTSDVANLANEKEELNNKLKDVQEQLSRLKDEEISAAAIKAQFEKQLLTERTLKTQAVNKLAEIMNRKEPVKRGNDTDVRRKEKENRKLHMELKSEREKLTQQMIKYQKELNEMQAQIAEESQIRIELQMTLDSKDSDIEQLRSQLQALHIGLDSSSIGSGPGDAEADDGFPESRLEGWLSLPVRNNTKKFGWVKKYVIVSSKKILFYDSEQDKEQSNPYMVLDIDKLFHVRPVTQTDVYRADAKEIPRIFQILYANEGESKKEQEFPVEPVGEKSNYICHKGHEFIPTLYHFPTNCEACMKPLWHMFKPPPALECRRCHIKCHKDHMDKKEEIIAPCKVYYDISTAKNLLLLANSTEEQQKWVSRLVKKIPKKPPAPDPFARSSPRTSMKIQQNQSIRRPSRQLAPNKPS

| SMILES | Stability [1] | half-life [2] | IC50 [3] | EC50 [4] | also measured |
| --- | --- | --- | --- | --- | --- |
| NCc1ccc(C(=O)Nc2ccncc2F)cc1-c1cccc(C(=O)OCCO)c1 | Stable | 81 min | 1.4 nM | – | – |
| NCc1ccc(C(=O)Nc2ccncc2F)cc1-c1cccc(C(=O)OCC2CC2)c1 | Stable | 18 min | 2.7 nM | – | – |
| CCOC(=O)c1cccc(-c2cc(C(=O)Nc3ccncc3)ccc2CN)c1 | Stable | 41 min | < 1 nM | – | – |
| COC(=O)c1cccc(-c2cc(C(=O)Nc3ccncc3)ccc2CN)c1 | Stable | 91 min | 2.9 nM | 8 nM | – |
| CC(N)c1ccc(C(=O)Nc2ccncc2)cc1-c1ccc(F)cc1 (stereo not given) | – | > 120 min | 1.2 nM | 6.1 nM | metabolised at 1 h [5]: < 5% |
| C[C@@H](N)[C@H]1CC[C@H](C(=O)Nc2ccncc2)CC1 [Y-27632] | – | > 120 min | – | 200 nM | metabolised at 1 h [5]: < 5% |
| NCc1ccc(C(=O)Nc2ccncc2)cc1-c1cccc(C(=O)OCc2ccccc2)c1 | Stable | 64 min | 45 nM | – | – |
| NCc1ccc(C(=O)Nc2ccncc2F)cc1-c1cccc(C(=O)O)c1 | – | > 120 min | 55 nM | > 1000 nM | Papp at 5 h, 10 µM [6]: < 0.01 ×10⁻⁶ cm/s; metabolised at 1 h [5]: < 5% |
| NCc1ccc(C(=O)Nc2ccncc2F)cc1-c1cccc(C(=O)OC2CCCOC2)c1 (stereo not given) | Stable | 18 min | 8.7 nM | – | – |
| NCc1ccc(C(=O)Nc2ccncc2)cc1-c1cccc(C(=O)O)c1 | – | > 120 min | 167 nM | > 1000 nM | Papp at 5 h, 10 µM [6]: < 0.01 ×10⁻⁶ cm/s; metabolised at 1 h [5]: < 5% |
| COCCCOC(=O)c1cccc(-c2cc(C(=O)Nc3ccncc3)ccc2CN)c1 | Stable | 26 min | 1.5 nM | 28 nM | – |
| COC(=O)c1cccc(-c2cc(C(=O)Nc3ccncc3F)ccc2CN)c1 | Stable | 65 min | 7.8 nM | 130 nM | – |
| NCc1ccc(C(=O)Nc2ccncc2F)cc1-c1cccc(C(=O)OCC2CCCO2)c1 (stereo not given) | Stable | < 5 min | 2.5 nM | 16 nM | Drug degradation [7]: 0.12 pmol/min/mg; Drug degradation [8]: 2.71 pmol/min/mg; Activity (Oryctolagus cuniculus [9]): Non-toxic; Drug degradation [10]: 0.22 pmol/min/mg; Activity (Oryctolagus cuniculus [11]): Active; Activity (Oryctolagus cuniculus [11]; record 2): 0.5%; Drug degradation [12]: 1 pmol/min/mg; half-life at 20 µM [13]: 116 min; Drug degradation [14]: 1.52 pmol/min/mg; Activity (Oryctolagus cuniculus [15]): 28.7% |
| CCCCCOC(=O)c1cccc(-c2cc(C(=O)Nc3ccncc3)ccc2CN)c1 | Stable | 58 min | 4.9 nM | – | – |
| CC(C)OCCOC(=O)c1cccc(-c2cc(C(=O)Nc3ccncc3F)ccc2CN)c1 | Stable | 6 min | 37 nM | – | – |
| NCc1ccc(C(=O)Nc2ccncc2)cc1-c1cccc(C(=O)OCC2CCCCC2)c1 | Stable | 99 min | 48 nM | – | – |
| COCCOC(=O)c1cccc(-c2cc(C(=O)Nc3ccncc3)ccc2CN)c1 | Stable | 12 min | 3.6 nM | 170 nM | – |
| NCc1ccc(C(=O)Nc2ccncc2F)cc1-c1cccc(C(=O)OCC2CCCCO2)c1 (stereo not given) | Stable | 7 min | 12 nM | – | – |
| NCc1ccc(C(=O)Nc2ccncc2)cc1-c1cccc(C(=O)OCC2CCCC2)c1 | Stable | 31 min | 5 nM | 70 nM | – |
| CCCOC(=O)c1cccc(-c2cc(C(=O)Nc3ccncc3)ccc2CN)c1 | Stable | 18 min | 1.4 nM | 9.1 nM | – |
| NCc1ccc(C(=O)Nc2ccncc2)cc1-c1cccc(C(=O)OC2CCCCC2)c1 | Unstable | > 120 min | 20 nM | – | – |
| CCCCCCOC(=O)c1cccc(-c2cc(C(=O)Nc3ccncc3)ccc2CN)c1 | Stable | 50 min | 22 nM | – | – |
| CCCCOC(=O)c1cccc(-c2cc(C(=O)Nc3ccncc3)ccc2CN)c1 | Stable | 22 min | 5.5 nM | – | – |
| NCc1ccc(C(=O)Nc2ccncc2F)cc1-c1cccc(C(=O)OCC2CCC2)c1 | Stable | 13 min | 4.3 nM | – | – |
| NCc1ccc(C(=O)Nc2ccncc2F)cc1-c1cccc(C(=O)Oc2ccccc2)c1 | Stable | 7 min | 6.2 nM | – | – |
| CCCOC(=O)c1cccc(-c2cc(C(=O)Nc3ccncc3F)ccc2CN)c1 | Stable | 19 min | 5.1 nM | – | – |
| NCc1ccc(C(=O)Nc2ccncc2F)cc1-c1cccc(C(=O)OCC2CCCC2)c1 | Stable | 17 min | 13 nM | 52 nM | – |
| COC(=O)c1ccc(-c2cc(C(=O)Nc3ccncc3)ccc2CN)cc1 | – | – | 102 nM | – | – |

From ChEMBL document CHEMBL2440036, “3-[2-(Aminomethyl)-5-[(pyridin-4-yl)carbamoyl]phenyl] benzoates as soft ROCK inhibitors” (Bioorg Med Chem Lett, 2013)
